Data as given in ChEMBL document CHEMBL3352728, “Synthesis and biological evaluation of 1,2,3-triazole linked aminocombretastatin conjugates as mitochondrial mediated apoptosis inducers” (Bioorg Med Chem, 2014).
pIC50: −log10 of the molar value. The source made the active and inactive calls. The rule behind the calls is not given here.

What was measured:
MCF7 = assay: Cytotoxicity against human MCF7 cells after 48 hrs by MTT assay; assay type: functional, cell-based; settings: MCF7, 48 h
Summary of the method: (§1)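 MTT assay. Cells seeded at 1×10^4 per well in DMEM with 10% FBS and grown 24 h at 37 °C under CO2. Compounds diluted in medium, vehicle control included, 48 h exposure. MTT (5 mg/mL stock) added for 4 h, formazan dissolved in DMSO, absorbance read at 570 nm. IC50 taken as the average of three independent experiments.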

HeLa = assay: Cytotoxicity against human HeLa cells after 48 hrs by MTT assay; assay type: functional, cell-based; summary of the method: as §1
HepG2 = assay: Cytotoxicity against human HepG2 cells after 48 hrs by MTT assay; assay type: functional, cell-based; settings: HepG2, 48 h; summary of the method: as §1
ACHN = assay: Cytotoxicity against human ACHN cells after 48 hrs by MTT assay; assay type: functional, cell-based; summary of the method: as §1
A549 [1] = assay: Cytotoxicity against human A549 cells after 48 hrs by MTT assay; assay type: functional, cell-based; settings: A549, 48 h; summary of the method: as §1
Tubulin (Homo sapiens) [2] = target: T1, Tubulin (Homo sapiens) (UniProt P68371+Q9H4B7+P0DPH7+P68366+Q13509+Q71U36+P04350+Q3ZCM7+P07437+P68363+Q9BQE3+Q6PEY2+Q13885+Q9BVA1+Q9BUF5); assay: Binding affinity to tubulin (unknown origin) incubated for 60 mins by colchicine competition assay; assay type: protein-complex assay
Summary of the method: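 Tubulin (3 μM) incubated with test agents (5, 10, 15, 20 μM) with and without 3 μM colchicine in 30 mM Tris buffer, 60 min at 37 °C. Tubulin–colchicine fluorescence read at ex 350/em 435 nm. Compound-alone signal subtracted from the compound+colchicine signal, Tris blank subtracted, values normalized to DMSO control. CA-4 positive control, taxol negative control.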

A549 [3] = assay: Induction of cell cycle arrest in human A549 cells assessed as accumulation at G0/G1 phase at 50 nM after 48 hrs by propidium iodide staining based flow cytometry (reference value: 87.75%); assay type: functional
A549 [4] = assay: Induction of cell cycle arrest in human A549 cells assessed as accumulation at S phase at 50 nM after 48 hrs by propidium iodide staining based flow cytometry (reference value: 4.69%); assay type: functional
Tubulin = assay: Inhibition of tubulin (unknown origin) polymerization incubated for 1 hr by fluorescence assay; assay type: protein-complex assay, Homo sapiens
A549 [5] = assay: Induction of ROS generation in human A549 cells at 25 nM incubated for 48 hrs by DCFH-DA staining based fluorescence assay; assay type: functional, cell-based
Summary of the method: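 A549 cells exposed to 25 nM for 48 h, then loaded with 5 μM DCFH-DA for 30 min at 37 °C. DCF fluorescence read at ex 485/em 530 nm. CA-4 at 25 nM run in parallel.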

A549 [6] = assay: Induction of apoptosis in human A549 cells assessed as caspase-3 activation at 25 nM incubated for 48 hrs by ELISA method; assay type: functional
Summary of the method: (§2)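 A549 cells treated 48 h at 25 or 50 nM, with CA-4 at 50 nM as reference. Cells pelleted, PBS-washed, lysed 15 min and centrifuged. Supernatant assayed with a colorimetric caspase-3 kit. Mean ± SD from two experiments, each in triplicate.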

A549 [7] = assay: Induction of cell cycle arrest in human A549 cells assessed as accumulation at S phase at 25 nM after 48 hrs by propidium iodide staining based flow cytometry (reference value: 4.69%); assay type: functional
A549 [8] = assay: Induction of apoptosis in human A549 cells assessed as apoptotic bodies level at 25 nM incubated for 48 hrs by Hoechst staining based fluorescent microscopy; assay type: functional, cell-based
Summary of the method: (§3)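 A549 cells, 10,000 per coverslip, cultured 24 h, then exposed to 25 nM for 48 h. Stained with Hoechst 33258 (0.5 mg/mL) for 30 min at 37 °C and washed in PBS. Random fields imaged by fluorescence microscopy and scored qualitatively for chromatin condensation, nuclear fragmentation and apoptotic bodies.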

A549 [9] = assay: Induction of apoptosis in human A549 cells assessed as nuclear fragmentation at 25 nM incubated for 48 hrs by Hoechst staining based fluorescent microscopy; assay type: functional, cell-based; summary of the method: as §3
A549 [10] = assay: Induction of DNA fragmentation in human A549 cells at 25 nM incubated for 48 hrs by agarose gel electrophoresis method; assay type: functional, cell-based
Summary of the method: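 A549 cells (1×10^6) plated for 24 h, then exposed to 25 nM for 48 h. Cells pelleted and lysed. Lysate treated with SDS and RNase A for 2 h at 56 °C, then proteinase K for 2 h at 37 °C. DNA precipitated with ammonium acetate and cold ethanol, redissolved in TE buffer, and laddering run on 2% agarose gel.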

A549 [11] = assay: Induction of cell cycle arrest in human A549 cells assessed as accumulation at subG1 phase at 25 nM after 48 hrs by propidium iodide staining based flow cytometry (reference value: 1.41%); assay type: functional
A549 [12] = assay: Induction of cell cycle arrest in human A549 cells assessed as accumulation at G2/M phase at 50 nM after 48 hrs by propidium iodide staining based flow cytometry (reference value: 6.15%); assay type: functional
A549 [13] = assay: Induction of microtubule network disruption in human A549 cells at 25 nM incubated for 48 hrs by immunohistochemistry; assay type: cell-based
Summary of the method: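 A549 cells on glass coverslips exposed to 25 nM for 48 h, with CA-4 at 25 nM in parallel. Fixed in 3% paraformaldehyde/0.02% glutaraldehyde and permeabilized in methanol overnight at 4 °C. Blocked with 1% BSA, stained with mouse anti-tubulin primary and FITC-labelled anti-mouse IgG, and examined by fluorescence microscopy for microtubule network integrity.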

A549 [14] = assay: Induction of cell cycle arrest in human A549 cells assessed as accumulation at G0/G1 phase at 25 nM after 48 hrs by propidium iodide staining based flow cytometry (reference value: 87.75%); assay type: functional
Tubulin (Homo sapiens) [15] = target: T1, Tubulin (Homo sapiens); assay: Inhibition of tubulin (unknown origin) polymerization at 3 uM incubated for 1 hr by fluorescence assay; assay type: protein-complex assay
Summary of the method: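 Fluorescence-reporter tubulin polymerization kit. PEM buffer with […], compounds at 3 μM final concentration. Fluorescence followed at ex 360/em 420 nm for 1 h at 37 °C. CA-4 positive control. Mean ± SD from two experiments, each in triplicate.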

A549 [16] = assay: Induction of cell cycle arrest in human A549 cells assessed as accumulation at G2/M phase at 25 nM after 48 hrs by propidium iodide staining based flow cytometry (reference value: 6.15%); assay type: functional
A549 [17] = assay: Induction of cell cycle arrest in human A549 cells assessed as accumulation at subG1 phase at 50 nM after 48 hrs by propidium iodide staining based flow cytometry (reference value: 1.41%); assay type: functional
A549 [18] = assay: Induction of apoptosis in human A549 cells assessed as caspase-3 activation at 50 nM incubated for 48 hrs by ELISA method; assay type: functional; summary of the method: as §2
A549 [19] = assay: Induction of apoptosis in human A549 cells assessed as chromatin condensation at 25 nM incubated for 48 hrs by Hoechst staining based fluorescent microscopy; assay type: functional, cell-based; summary of the method: as §3
A549 [20] = assay: Induction of mitochondrial membrane potential loss in human A549 cells at 25 nM incubated for 48 hrs by JC1 dye staining based fluorescence assay; assay type: functional, cell-based
Summary of the method: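 A549 cells exposed to 25 nM for 48 h, then loaded with JC-1 for 20 min at 37 °C. JC-1 green monomer emission (525 nm) compared with red aggregate emission (590 nm) to read depolarization. CA-4 at 25 nM included.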

| SMILES | pIC50 (MCF7) | pIC50 (HeLa) | pIC50 (HepG2) | pIC50 (ACHN) | pIC50 (A549 [1]) | further results |
| --- | --- | --- | --- | --- | --- | --- |
| COc1cccc(Cn2cc(C(=O)Nc3cc(/C=C\c4cc(OC)c(OC)c(OC)c4)ccc3OC)nn2)c1 | 5.79 | 5.94 | 5.74 | 5.28 | 5.73 | – |
| COc1cc(/C=C\c2cc(OC)c(OC)c(OC)c2)cc(NC(=O)c2cn(Cc3ccc(F)cc3)nn2)c1OC | 6.05 | 6.49 | 5.87 | 5.51 | 7.18 | – |
| COc1ccc(/C=C\c2cc(OC)c(OC)c(OC)c2)c(NC(=O)c2cn(Cc3cc(OC)c(OC)c(OC)c3)nn2)c1O | 5.62 | 6.11 | 5.77 | 5.29 | 6.08 | – |
| COc1ccc(/C=C\c2cc(OC)c(OC)c(OC)c2)c(NC(=O)c2cn(Cc3ccc(F)cc3)nn2)c1O | 5.73 | 6.48 | 6.45 | 5.47 | 6.25 | – |
| CC(=O)O[C@H]1C(=O)[C@@]2(C)[C@H]([C@H](OC(=O)c3ccccc3)[C@]3(O)C[C@H](OC(=O)[C@H](O)[C@@H](NC(=O)c4ccccc4)c4ccccc4)C(C)=C1C3(C)C)[C@]1(OC(C)=O)CO[C@@H]1C[C@@H]2O | – | – | – | – | – | Activity (Tubulin (Homo sapiens) [2]): inactive |
| COc1ccc(Cn2cc(C(=O)Nc3cc(/C=C\c4cc(OC)c(OC)c(OC)c4)cc(OC)c3OC)nn2)cc1 | 6.09 | 7.09 | 7.01 | 5.77 | 7.36 | Activity (Tubulin (Homo sapiens) [2]): Active; Activity (A549 [3]): 62.01%; Activity (A549 [4]): 7.9%; pIC50 (Tubulin): 6.02; Activity (A549 [5]): Active; fold change (FC) (A549 [6]): 3; Activity (A549 [7]): 7.84%; Activity (A549 [8]): Active; Activity (A549 [9]): Active; Activity (A549 [10]): Active; Activity (A549 [11]): 1.2%; Activity (A549 [12]): 26.63%; Activity (A549 [13]): Active; Activity (A549 [14]): 69.59%; inhibition (Tubulin (Homo sapiens) [15]): 70.9%; Activity (A549 [16]): 21.37%; Activity (A549 [17]): 3.46%; fold change (FC) (A549 [18]): 3; Activity (A549 [19]): Active; Activity (A549 [20]): Active |
| COc1cc(/C=C\c2cc(OC)c(OC)c(OC)c2)cc(NC(=O)c2cn(Cc3cccc(Oc4ccccc4)c3)nn2)c1OC | 5.37 | 5.23 | 5.40 | 5.18 | 5.57 | – |
| COc1ccc(Cn2cc(C(=O)Nc3c(/C=C\c4cc(OC)c(OC)c(OC)c4)ccc(OC)c3O)nn2)cc1 | 5.58 | 5.45 | 5.92 | 5.23 | 5.84 | – |
| COc1cccc(Cn2cc(C(=O)Nc3c(/C=C\c4cc(OC)c(OC)c(OC)c4)ccc(OC)c3O)nn2)c1 | 5.71 | 5.34 | 5.71 | 5.02 | 5.79 | – |
| COc1cccc(Cn2cc(C(=O)Nc3cc(/C=C\c4cc(OC)c(OC)c(OC)c4)cc(OC)c3OC)nn2)c1 | 5.90 | 6.24 | 6.29 | 5.54 | 6.39 | – |
| COc1ccc(/C=C\c2cc(OC)c(OC)c(OC)c2)cc1O [COMBRETASTATIN A4] | – | 7.74 | – | 8.30 | 7.28 | Activity (Tubulin (Homo sapiens) [2]): Active; Activity (A549 [3]): 61.32%; Activity (A549 [4]): 8.09%; Activity (A549 [12]): 26.48%; Activity (A549 [13]): Active; Activity (A549 [17]): 4.11% |
| COc1ccc(/C=C\c2cc(OC)c(OC)c(OC)c2)cc1NC(=O)c1cn(Cc2ccc(F)cc2)nn1 | 6.22 | 7.17 | 7.24 | 5.78 | 7.28 | Activity (Tubulin (Homo sapiens) [2]): Active; Activity (A549 [3]): 61.99%; Activity (A549 [4]): 7.93%; pIC50 (Tubulin): 5.94; Activity (A549 [5]): Active; fold change (FC) (A549 [6]): 3; Activity (A549 [7]): 5.49%; Activity (A549 [8]): Active; Activity (A549 [9]): Active; Activity (A549 [10]): Active; Activity (A549 [11]): 1.52%; Activity (A549 [12]): 25.73%; Activity (A549 [13]): Active; Activity (A549 [14]): 75.42%; inhibition (Tubulin (Homo sapiens) [15]): 66.8%; Activity (A549 [16]): 17.57%; Activity (A549 [17]): 4.36%; fold change (FC) (A549 [18]): 3; Activity (A549 [19]): Active; Activity (A549 [20]): Active |
| COc1cc(/C=C\c2cc(OC)c(OC)c(OC)c2)cc(NC(=O)c2cn(Cc3cc(OC)c(OC)c(OC)c3)nn2)c1OC | 5.86 | 6.14 | 5.47 | 5.32 | 6.74 | – |
| COc1ccc(Cn2cc(C(=O)Nc3cc(/C=C\c4cc(OC)c(OC)c(OC)c4)ccc3OC)nn2)cc1 | 5.43 | 5.53 | 5.68 | 5.48 | 5.67 | – |
| COc1ccc(/C=C\c2cc(OC)c(OC)c(OC)c2)cc1NC(=O)c1cn(Cc2cc(OC)c(OC)c(OC)c2)nn1 | 5.82 | 6.72 | 6.21 | 5.69 | 7.05 | – |
| COc1ccc(/C=C\c2cc(OC)c(OC)c(OC)c2)c(NC(=O)c2cn(Cc3cccc(Oc4ccccc4)c3)nn2)c1O | 5.37 | 5.30 | 5.33 | 5.13 | 5.44 | – |
| COc1ccc(/C=C\c2cc(OC)c(OC)c(OC)c2)cc1NC(=O)c1cn(Cc2cccc(Oc3ccccc3)c2)nn1 | 5.38 | 5.49 | 5.43 | 5.24 | 5.59 | – |
